Eight compounds from ChEMBL document CHEMBL1135780, “6-Chloro-3-alkylamino-4H-thieno[3,2-e]-1,2,4-thiadiazine 1,1-dioxide derivatives potently and selectively activate ATP sensitive potassium channels of pancreatic beta-cells” (J Med Chem, 2002) can be followed below.

Data set [1] can be described thus: Oral bioavailability in rat (Sprague-Dawley). It counts as ADME, organism-based. To be noted: Sprague-Dawley, in vivo. In short, it runs like this: (§1)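 Cassette dosing, two compounds per cassette, in Sprague–Dawley rats of about 180 g, n = 2. iv doses 0.5 or 0.89 mg/kg; oral doses 1.89 or 2.0 mg/kg. Vehicle 0.1 M potassium phosphate pH 8.0, or PEG 300 based. Heart-puncture sampling, one rat per point. Plasma levels by LC/MS/MS; noncompartmental analysis.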

Data set [2] is described as follows: Acid dissociation constant was determined. It counts as ADME. Put shortly: (§2)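 Potentiometric titration from pH 2 to 10.5 in 80% MeOH cosolvent. Three titrations on the same sample, with 0.15 M KCl added before the second. psKa values extrapolated to 0% cosolvent by Yasuda–Shedlovsky.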
Data set [3] in a line: Half life after oral administration to Sprague-Dawley rats. It counts as ADME, organism-based. To be noted: rat, in vivo. In short, it runs like this: as §1
Data set [4] is described as follows: Partition coefficient (logP). It counts as physicochemical. To be noted: octanol/water.
The subject of data set [5] is Beta-TC6. The data set is described as follows: Percentage insulin release in vitro in beta-TC6 cells. It counts as functional. The settings on record: Mus musculus. Put shortly:
(§3)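 βTC6 cells, 5 × 10⁴/well, grown 3 days in DMEM + 10% FCS, 11 mM glucose, 20 mM Hepes. Washed twice in NN buffer with 0.1% BSA, preincubated 60 min, then 3 h with 22 mM glucose, 0.1 mM IBMX and serial compound dilutions. Insulin in supernatant measured by in-house ELISA (guinea pig anti-insulin, rat insulin standard). Reference compound as positive control.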

Data set [6] concerns Beta-TC6. Put plainly: Ability to inhibit the release of insulin from the mouse beta-TC6 cell line. It counts as functional, cell-based. Put shortly: as §3
A short description of data set [7]: Changes in potassium fluxes assessed in the glucose responsive insulin-producing murine cell line beta-TC3. The data set is classed as functional, cell-based, Mus musculus. In short, it runs like this:
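βTC3 membrane potential read as DiBAC4(3) fluorescence at 0.01, 0.1, 1, 10 and 100 µM, four wells each. Signal normalized to each well's initial value and expressed as fractional fluorescence change over 45 min incubation. EC50 from four-parameter nonlinear fit; mean ± SEM of at least three independent experiments.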

The species entered for data set [8] is Rattus norvegicus. The data set is described as follows: Maximum change in MAP in rat. It counts as functional. In short, it runs like this:
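Anaesthetized male Sprague–Dawley rats given 3 mg/kg iv bolus (0.3 mg/kg for one compound) in 0.15% NaOH/saline via jugular cannula. Maximal percent change in mean arterial pressure over 5 min after dosing; mean ± SEM, 2–4 animals.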

The species named for data set [9] is Rattus norvegicus. Put plainly: Vasodilation effects on Wistar rat mesenteric arteries precontracted with phenylephrine. It counts as functional.
The species named for data set [10] is Rattus norvegicus. The data set is described as follows: Ability to relax phenylephrine-contracted rat aorta rings. It counts as functional.
The species entered for data set [11] is Rattus norvegicus. Put plainly: Inhibition of glucose-stimulated insulin release from Wistar rat islets. It counts as functional. In short, it runs like this:
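Isolated rat islets held overnight in RPMI, 10% FCS, 11 mM glucose, then 10 islets/well overnight in DMEM, 10% FCS, 3 mM glucose. Run like the βTC6 assay (60 min NN buffer preincubation, 3 h with 22 mM glucose and serial dilutions) without IBMX. Insulin by in-house ELISA.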

The species entered for data set [12] is Rattus norvegicus. Put plainly: Reduction in plasma insulin in 30 min post-injection in rat. On the set-up: concentration or dose not given beside the values. The data set is classed as functional. Put shortly: (§4)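 Postprandial male Sprague–Dawley rats, 280–320 g, under Hypnorm/Dormicum at 37 °C. 3 mg/kg iv bolus over 20 s via jugular cannula (0.3 mg/kg for one compound), dissolved in 0.15% NaOH and saline. Blood taken every 5–10 min from 15 min pre- to 30 min postinjection. Plasma insulin by ELISA, as % reduction from pre-dose level. 2–4 animals.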

For data set [13], the species on record is Rattus norvegicus. Put plainly: Maximum reduction in plasma insulin in rat. It counts as functional. Put shortly: as §4
Data set [14] has as its target T1, Sulfonylurea receptor 1, Kir6.2 (Homo sapiens, UniProt Q09428+Q14654). The data set is described as follows: Inhibition of [3H]glibenclamide binding to HEK293 cells co-expressing human Sulfonylurea receptor SUR1 and Inward rectifier K+ channel Kir6.2 at high affinity state with 2 mM MgATP. It counts as cell-based.
In data set [15] the target is T1, Sulfonylurea receptor 1, Kir6.2. Put plainly: Inhibition of [3H]glibenclamide binding to HEK293 cells co-expressing human Sulfonylurea receptor SUR1 and Inward rectifier K+ channel Kir6.2 at low affinity state with 2 mM MgATP. It counts as cell-based.
Data set [16] has the same target. The data set is described as follows: (§5) Inhibition of [3H]glibenclamide binding to HEK293 cells co-expressing human Sulfonylurea receptor SUR1 and Inward rectifier K+ channel Kir6.2 without ATP. The data set is classed as cell-based.
A short description of data set [17]: (§6) LogD for water and octanol distribution coefficient at pH 7.4. It counts as physicochemical. In short, it runs like this: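 Three titrations on one sample, with 1.00 mL then 10.00 mL octanol added before the second and third. Aqueous pKa used in refinement; combined multiset gives LogD at pH 7.4.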
Data set [18] relates to Beta-TC6. The data set is described as follows: Maximum inhibition of glucose stimulated insulin release from mouse beta-TC6 cells at 10 uM in vitro. The data set is classed as functional.
Data set [19] concerns the target T1, Sulfonylurea receptor 1, Kir6.2. The description is as §5. It counts as cell-based. Put shortly: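 Membranes from HEK293 cells stably expressing human SUR1/Kir6.2 (100 µg/mL protein) incubated 1 h at 37 °C with 1 nM [3H]glibenclamide in 30 mM HEPES pH 7.4, here without MgCl2 and ATP. Nonspecific binding with 10 µM glipizide. Rapid filtration, scintillation counting; IC50 by one- or two-site sigmoid nonlinear regression.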
This is another data set of the same source.

Data set [20] concerns βTC6 cells (Mus musculus). Put plainly: Inhibition of glucose-stimulated insulin release from βTC6 cells.
The species named for data set [21] is Rattus norvegicus. The data set is described as follows: Effective concentration required for relaxation of the rat aorta rings. The data set is classed as functional.
For data set [22], the species on record is Rattus norvegicus. The data set is described as follows: Effective concentration require for relaxation of rat aorta rings. The data set is classed as functional.
Data set [23] in a line: as §6. The data set is classed as physicochemical. In short, it runs like this: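 Octanol/water distribution measured by potentiometric titration, pH 10.5 to 2.0. Three titrations on one sample, with 1.00 mL then 10.00 mL octanol added before the second and third. Aqueous pKa used in refinement; combined multiset gives LogD at pH 7.4.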
The source holds these as a separate data set.

The nature of data set [24]: Compound was evaluated for physiochemical property pKa. The data set is classed as physicochemical. Put shortly: as §2

T1 sequence (Q14654 whole entry): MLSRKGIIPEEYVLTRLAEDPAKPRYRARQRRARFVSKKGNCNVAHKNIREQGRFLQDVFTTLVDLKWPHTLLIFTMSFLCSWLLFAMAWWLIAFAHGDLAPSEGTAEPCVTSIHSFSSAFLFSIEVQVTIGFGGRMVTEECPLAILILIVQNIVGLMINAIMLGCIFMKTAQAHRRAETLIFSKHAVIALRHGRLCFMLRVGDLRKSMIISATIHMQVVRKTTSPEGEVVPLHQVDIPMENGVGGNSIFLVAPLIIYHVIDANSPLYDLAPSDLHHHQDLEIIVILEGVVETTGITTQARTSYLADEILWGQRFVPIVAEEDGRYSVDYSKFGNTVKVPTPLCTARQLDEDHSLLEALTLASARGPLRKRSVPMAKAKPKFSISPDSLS
T1 sequence (Q09428 whole entry): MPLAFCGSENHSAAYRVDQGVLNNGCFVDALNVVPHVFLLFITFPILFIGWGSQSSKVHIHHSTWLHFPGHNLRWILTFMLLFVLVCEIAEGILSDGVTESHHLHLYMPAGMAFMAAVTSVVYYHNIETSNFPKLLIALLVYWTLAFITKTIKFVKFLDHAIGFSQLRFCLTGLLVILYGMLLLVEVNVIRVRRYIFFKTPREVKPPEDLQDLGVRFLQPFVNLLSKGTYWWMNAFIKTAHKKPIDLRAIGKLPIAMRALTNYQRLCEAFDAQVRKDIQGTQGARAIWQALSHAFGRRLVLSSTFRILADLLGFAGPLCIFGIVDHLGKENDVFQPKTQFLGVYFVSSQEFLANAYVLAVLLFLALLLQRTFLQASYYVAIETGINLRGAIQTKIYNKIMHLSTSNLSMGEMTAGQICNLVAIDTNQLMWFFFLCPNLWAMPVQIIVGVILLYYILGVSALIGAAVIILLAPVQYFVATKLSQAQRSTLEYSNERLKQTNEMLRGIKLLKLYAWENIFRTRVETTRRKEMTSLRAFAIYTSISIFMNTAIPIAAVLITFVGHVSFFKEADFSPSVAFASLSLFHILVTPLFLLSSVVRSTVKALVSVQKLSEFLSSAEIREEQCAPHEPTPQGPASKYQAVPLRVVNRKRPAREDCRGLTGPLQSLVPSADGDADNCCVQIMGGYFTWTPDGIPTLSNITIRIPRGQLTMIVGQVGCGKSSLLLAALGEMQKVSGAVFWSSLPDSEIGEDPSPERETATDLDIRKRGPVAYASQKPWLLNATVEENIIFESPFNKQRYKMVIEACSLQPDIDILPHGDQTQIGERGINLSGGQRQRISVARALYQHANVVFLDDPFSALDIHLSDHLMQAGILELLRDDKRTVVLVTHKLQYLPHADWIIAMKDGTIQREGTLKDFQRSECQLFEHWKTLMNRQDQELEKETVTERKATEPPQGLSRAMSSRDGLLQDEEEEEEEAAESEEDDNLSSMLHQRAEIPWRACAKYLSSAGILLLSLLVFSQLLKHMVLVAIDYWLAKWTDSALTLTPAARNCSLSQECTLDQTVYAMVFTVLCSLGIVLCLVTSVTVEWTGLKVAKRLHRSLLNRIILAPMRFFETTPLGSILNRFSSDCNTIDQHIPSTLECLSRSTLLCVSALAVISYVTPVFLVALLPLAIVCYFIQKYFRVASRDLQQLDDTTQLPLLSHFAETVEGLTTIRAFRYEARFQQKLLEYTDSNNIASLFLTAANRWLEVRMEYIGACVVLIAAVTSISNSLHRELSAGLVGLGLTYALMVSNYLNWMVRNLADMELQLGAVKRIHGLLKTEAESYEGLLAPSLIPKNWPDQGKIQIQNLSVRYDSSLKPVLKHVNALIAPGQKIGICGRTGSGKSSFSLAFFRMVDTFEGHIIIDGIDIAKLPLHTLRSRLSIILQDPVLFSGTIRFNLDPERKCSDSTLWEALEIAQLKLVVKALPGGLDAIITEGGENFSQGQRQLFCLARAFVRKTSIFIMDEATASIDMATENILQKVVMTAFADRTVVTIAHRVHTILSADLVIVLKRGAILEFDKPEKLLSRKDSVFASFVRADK

The term bioavailability denotes dose-corrected exposure relative to a reference, in per cent. As usually defined, the pKa is the negative logarithm of the acid dissociation constant. The half-life is the time in which the quantity being followed falls by half. By logP is commonly meant the decadic logarithm of the partition coefficient of the neutral form, usually between octanol and water. By Emax is commonly meant the maximal effect, on the per cent scale that the assay sets. By IC50 is commonly meant the midpoint of a concentration-inhibition curve. In general, EC50 refers to the midpoint of the concentration-response curve. Broadly, the logD is the decadic logarithm of the distribution of all forms, ionised or not, between an organic phase and buffer at a given pH. In [1], `CC(C)NC1=NS(=O)(=O)c2sc(Cl)cc2N1` registered a bioavailability of 65%. The same compound returned a pKa in [2] of 8.35. In data set [3], this compound yielded a half-life of 164 min. The logP in [4] turned out to be 1.84. Moreover, the Emax in the data set with Beta-TC6 [5] is 85%. For the same compound, the IC50 with Beta-TC6 [6] amounted to 230 nM; in the data set listed under Rattus norvegicus [11] it was 180 nM; in [14], 340 nM; in [15] it was 187 µM; in data set [16] it was 554 µM. Besides, the EC50 in data set [7] amounted to 600 nM; in the data set filed under Rattus norvegicus [9] it was 6.2 µM; in the data set filed under Rattus norvegicus [10] it was 266 µM. The Change in the data set filed under Rattus norvegicus [8] was -19%. Also, the Reduction in the data set listed under Rattus norvegicus [12] and in the data set listed under Rattus norvegicus [13] was 96% each time. In [17], this compound registered a logD of 1.63.
For `CCCNC1=NS(=O)(=O)c2sc(Cl)cc2N1`, the bioavailability in data set [1] turned out to be 69%. Also, in data set [2], the pKa turned out to be 8.23. In data set [3], the half-life came out at 72 min. The same compound returned a logP in data set [4] of 2.49. The compound further gave an Emax at 10 µM with Beta-TC6 [18] of 65%. The compound also gave an Emax with Beta-TC6 [5] of 65%. The IC50 with Beta-TC6 [6] is 2400 nM; in the data set filed under Rattus norvegicus [11], 700 nM; in data set [14], 2270 nM; in [15], 584 µM; in data set [16], 924 µM. Besides, the values for the EC50 (in data set [7]; in the data set listed under Rattus norvegicus [9]; in the data set listed under Rattus norvegicus [10]) were 2000 nM, 23.3 µM and 64.7 µM, respectively. Besides, the Change in the data set listed under Rattus norvegicus [8] is listed as 13%. Further, the Reduction in the data set listed under Rattus norvegicus [12] worked out at 16%; in the data set listed under Rattus norvegicus [13] it was 100%. The same compound had a logD in data set [17] of 2.42.
Regarding `CC[C@@H](C)NC1=NS(=O)(=O)c2sc(Cl)cc2N1`, the bioavailability in data set [1] is 90%. Besides, the pKa in data set [2] came out at 8.54. The half-life in data set [3] worked out at 163 min. Besides, the Emax (in the data set on Beta-TC6 [5]; in data set [20]) was 82% in each case. In addition, the IC50 with Beta-TC6 [6] stood at 240 nM; in the data set filed under Rattus norvegicus [11], 60 nM; in data set [19], 487 µM; in [14], 640 nM; in data set [15] it was 224 µM. Further, the EC50 in [7] was found to be 300 nM; in the data set filed under Rattus norvegicus [10], 70 µM. Further, the Change in the data set listed under Rattus norvegicus [8] is given as -17%. The Reduction turned out to be 94% in the data set filed under Rattus norvegicus [12] and 97% in the data set listed under Rattus norvegicus [13].
Regarding `CC[C@H](C)NC1=NS(=O)(=O)c2sc(Cl)cc2N1`, the bioavailability in [1] stood at 49%. In data set [2], this compound returned a pKa of 8.42. Also, the half-life in data set [3] stood at 58 min. The compound also displayed an Emax in the data set with Beta-TC6 [5] of 79%. The IC50 came out at 410 nM in the data set on Beta-TC6 [6]; 70 nM in the data set listed under Rattus norvegicus [11]; 420 µM in data set [19]; 460 nM in data set [14]; 309 µM in [15]. The EC50 in data set [7] is 800 nM; in the data set listed under Rattus norvegicus [9], 19.2 µM; in the data set filed under Rattus norvegicus [10], 51 µM. In the data set filed under Rattus norvegicus [8], the Change is reported as -7%. Further, the values for the Reduction in the data set filed under Rattus norvegicus [12] and in the data set filed under Rattus norvegicus [13] were 94% and 96%, respectively.
`CCNC1=NS(=O)(=O)c2sc(Cl)cc2N1` had an Emax at 10 µM in the data set on Beta-TC6 [18] of 74%. The IC50 in the data set with Beta-TC6 [6] stood at 1900 nM. In addition, the values for the EC50 (in data set [7]; in the data set listed under Rattus norvegicus [10]; in the data set listed under Rattus norvegicus [21]) were 9000 nM, 136 µM and 136 µM, respectively.
In the case of `CCCCNC1=NS(=O)(=O)c2sc(Cl)cc2N1`, the Emax at 10 µM with Beta-TC6 [18] came out at 66%. Besides, in the data set on Beta-TC6 [6], the IC50 is 1390 nM. Also, the EC50 in [7] was determined as 600 nM; in the data set listed under Rattus norvegicus [10], 13.4 µM; in the data set filed under Rattus norvegicus [21] it was 13.4 µM.
As for `CNC1=NS(=O)(=O)c2sc(Cl)cc2N1`, the Emax at 10 µM in the data set with Beta-TC6 [18] worked out at 35%. The compound further showed an IC50 with Beta-TC6 [6] of 21200 nM. Besides, the EC50 in data set [7] was more than 100000 nM; in the data set listed under Rattus norvegicus [10], 17.3 µM; in the data set filed under Rattus norvegicus [22], 17.3 µM.
`CCC(C)CNC1=NS(=O)(=O)c2sc(Cl)cc2N1` (racemic): in [23], the logD worked out at 3.14. In data set [4], this compound gave a logP of 3.17. This compound also had a pKa in data set [24] of 8.29. This compound came in with an Emax at 10 µM in the data set on Beta-TC6 [18] of 48%. In addition, the IC50 in the data set on Beta-TC6 [6] came to 150 nM. In addition, the EC50 in [7] worked out at 20000 nM; in the data set listed under Rattus norvegicus [10], 20.5 µM.
